Assay results gathered from unrelated publications.
Lines come from different studies, so protocols differ.
Target: Homeodomain-interacting protein kinase 4 (HIPK4, Homo sapiens, UniProt Q8NE63)
Sequence (Q8NE63 1-616, as in one of the studies): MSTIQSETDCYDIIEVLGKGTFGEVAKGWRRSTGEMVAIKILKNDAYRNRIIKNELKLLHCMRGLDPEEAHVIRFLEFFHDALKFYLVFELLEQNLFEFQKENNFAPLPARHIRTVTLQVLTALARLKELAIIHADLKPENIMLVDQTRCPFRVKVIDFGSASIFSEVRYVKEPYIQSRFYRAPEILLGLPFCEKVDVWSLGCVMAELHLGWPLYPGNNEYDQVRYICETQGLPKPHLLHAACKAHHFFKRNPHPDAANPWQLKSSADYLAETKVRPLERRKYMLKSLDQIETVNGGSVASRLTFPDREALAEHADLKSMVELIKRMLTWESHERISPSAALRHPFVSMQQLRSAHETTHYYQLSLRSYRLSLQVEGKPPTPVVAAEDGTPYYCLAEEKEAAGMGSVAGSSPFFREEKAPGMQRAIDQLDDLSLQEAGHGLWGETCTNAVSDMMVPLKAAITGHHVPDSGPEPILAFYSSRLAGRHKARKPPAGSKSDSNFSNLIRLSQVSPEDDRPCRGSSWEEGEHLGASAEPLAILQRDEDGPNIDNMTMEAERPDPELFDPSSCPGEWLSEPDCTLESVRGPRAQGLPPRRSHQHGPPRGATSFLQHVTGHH

SMILES	effect on	mode	method	concentration	measurement	result
CNC(=O)c1cc2c(Oc3ccc(NC(=O)C4(C(=O)Nc5ccc(F)cc5)CC4)cc3)ccnc2cc1OC	enzyme activity	inhibitor	radiometric	1 µM	inhibition	102%
COc1cccc(Nc2nc3cc(C(=O)O)ccc3c3cnccc23)c1	enzyme activity	inhibitor	radiometric	1 µM	remaining activity	-14%
C[C@@H](c1cccc(C#N)c1)n1cc(Cl)cc(C(N)=O)c1=N	cell-free assay	–	competition with immobilised ligand	1 µM	remaining binding	100%
CCOc1cc(-c2nncn2C)ccc1Nc1ncc2cc(C)nc(NCC(C)(C)C)c2n1	enzyme activity	inhibitor	FRET	1 µM	inhibition	< 15%
CC(C)CC(=O)N1CCc2nc(-c3ccc(Br)cc3)nc(N(C)Cc3ccccc3)c2C1	cell-free assay	–	competition with immobilised ligand	0.1 µM	remaining binding	61%
COc1cccc(CCNc2nc3cc(C(=O)O)ccc3c3cnccc23)c1	enzyme activity	inhibitor	radiometric	1 µM	remaining activity	-8%
CCCOc1ccc([C@H]2[C@H](C(=O)O)[C@@H](c3ccc4c(c3)OCO4)CN2CC(=O)Nc2c(CC)cccc2CC)cc1	cell-free assay	–	competition with immobilised ligand	1 µM	remaining binding	70%
Cc1ccc(NC(=O)c2ccc(CN3CCN(C)CC3)cc2)cc1Nc1nc(-c2cccnc2)cs1	cell-free assay	–	–	0.5 µM	remaining signal	101%
CNC(=O)Nc1ccc2c(c1)CC[C@@]21OC(=O)N(CC(=O)N(Cc2ccc(F)cc2)[C@@H](C)C(F)(F)F)C1=O	cell-free assay	–	competition with immobilised ligand	1 µM	remaining binding	97%
COc1ccc(COc2ccc(Cc3cnc(N)nc3N)cc2OC)cc1	cell-free assay	–	–	0.5 µM	remaining signal	97.7%
N#Cc1cccc(Nc2nc3cc(C(=O)O)ccc3c3cnccc23)c1	enzyme activity	inhibitor	radiometric	1 µM	remaining activity	29%
CS(=O)(=O)N1CCCC(NC(=O)[C@H](CCC2CCCCC2)NC(=O)c2ccc(CNC(=O)c3cnc4ccccn34)cc2)C1 (some centres unmarked)	cell-free assay	–	competition with immobilised ligand	0.1 µM	remaining binding	88%
CN1CC(Oc2cnc(C#N)cc2-c2ccn3nc(NC(=O)C4CC4)cc3c2)C1	enzyme activity	inhibitor	–	1 µM	inhibition	2%
O=C(O)c1ccc2c(c1)nc(NCCc1cccc(Cl)c1)c1ccncc12	enzyme activity	inhibitor	radiometric	1 µM	remaining activity	47%
CC/C(=N\NC(=O)NCc1cccc(O)c1)c1ccc(O)c(C)c1O	enzyme activity	inhibitor	–	0.1 µM	inhibition	1.5%
O=C(O)c1ccc2c(c1)nc(NCc1ccccc1)c1ccncc12	enzyme activity	inhibitor	radiometric	1 µM	remaining activity	33%
COc1cc2ncnc(Nc3ccc(Oc4ccccc4)c(C)c3C)c2cc1OC	enzyme activity	inhibitor	–	1 µM	inhibition	-2%
O=C(O)c1ccc2c(c1)nc(Nc1ccc3ccccc3c1)c1ccncc12	enzyme activity	inhibitor	radiometric	1 µM	remaining activity	-10%
O=C1Nc2ccc(Cl)cc2C1=Cc1cc(Cl)c(O)c(Cl)c1	cell-free assay	–	–	0.5 µM	remaining signal	88.4%
CS(=O)(=O)c1cc(C2(NC(=O)c3cncc4c3cnn4-c3ccc(F)cc3)CC2)ccn1	cell-free assay	–	competition with immobilised ligand	1 µM	remaining binding	100%
